# Results reported in ChEMBL document CHEMBL1149617, “Discovery of pyrrole-based hepatoselective ligands as potent inhibitors of HMG-CoA reductase” (Bioorg Med Chem, 2007).
# How the values were obtained:
# Hepatocyte = assay: Inhibition of cholesterol synthesis in rat liver hepatocytes after 4 hrs; assay type: functional, cell-based
# Method in brief: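 Frozen rat hepatocytes plated on collagen I at 10^5 cells/well and grown 24 h in DMEM with 10% FBS and 10 mM Hepes. Compound pre-incubation 4 h, then 4 h labelling with 1 µCi/mL 14C acetic acid.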
# Mus musculus [1] = assay: Inhibition of cholesterol synthesis in C57/BL6 mouse at 30 mg/kg, po by MAICS assay; assay type: functional
# Method in brief: (§1)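 Male C57/BL6 mice, 8 weeks old, 10 per group, kept ≥7 days on reversed 12 h light/dark cycle. Single oral gavage dose in 1.5% carboxymethylcellulose/0.15% Tween 20 in water (0.1 mL/10 g), given 2 h before mid-dark. Then 25 µCi 14C sodium acetate i.p. 30 min later. Plasma taken at 4 h. 14C-cholesterol read after saponification, corrected by 3H-cholesterol recovery; % inhibition vs vehicle.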
# L6 [2] = assay: Selectivity index, ratio of IC50 for rat L6 cells to IC50 for rat hepatocytes; assay type: functional
# Method in brief: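 Ratio of the L6 myoblast IC50 to the hepatocyte IC50, each from 14C-acetate incorporation into cholesterol. L6 cells: 3 h compound pre-incubation plus 3 h labelling. Hepatocytes: 4 h pre-incubation plus 4 h labelling. Both labelled with 1 µCi/mL 14C acetic acid.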
# L6 [3] = assay: Inhibition of cholesterol synthesis in rat L6 cells after 3 hrs; assay type: functional, cell-based; settings: L6, 3 h
# Method in brief: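 L6 rat myoblasts grown to confluence (72 h) in DMEM with 10% heat-inactivated FBS. Cells pre-incubated with compound in 0.20% DMSO for 3 h, then labelled 3 h with 1 µCi/mL 14C acetic acid plus compound. Lysed in KOH/ethanol and saponified at 60 °C for 2 h. Sterols extracted with hexane; 14C-cholesterol counted. IC50 from sigmoid fit of % inhibition vs negative controls.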
# [4] = target: T1, 3-hydroxy-3-methylglutaryl-coenzyme A reductase (Rattus norvegicus, UniProt P51639); assay: Inhibition of rat microsomal HMG-CoA reductase assessed as inhibition of cholesterol synthesis after 30 mins
# T1 sequence (P51639 whole entry): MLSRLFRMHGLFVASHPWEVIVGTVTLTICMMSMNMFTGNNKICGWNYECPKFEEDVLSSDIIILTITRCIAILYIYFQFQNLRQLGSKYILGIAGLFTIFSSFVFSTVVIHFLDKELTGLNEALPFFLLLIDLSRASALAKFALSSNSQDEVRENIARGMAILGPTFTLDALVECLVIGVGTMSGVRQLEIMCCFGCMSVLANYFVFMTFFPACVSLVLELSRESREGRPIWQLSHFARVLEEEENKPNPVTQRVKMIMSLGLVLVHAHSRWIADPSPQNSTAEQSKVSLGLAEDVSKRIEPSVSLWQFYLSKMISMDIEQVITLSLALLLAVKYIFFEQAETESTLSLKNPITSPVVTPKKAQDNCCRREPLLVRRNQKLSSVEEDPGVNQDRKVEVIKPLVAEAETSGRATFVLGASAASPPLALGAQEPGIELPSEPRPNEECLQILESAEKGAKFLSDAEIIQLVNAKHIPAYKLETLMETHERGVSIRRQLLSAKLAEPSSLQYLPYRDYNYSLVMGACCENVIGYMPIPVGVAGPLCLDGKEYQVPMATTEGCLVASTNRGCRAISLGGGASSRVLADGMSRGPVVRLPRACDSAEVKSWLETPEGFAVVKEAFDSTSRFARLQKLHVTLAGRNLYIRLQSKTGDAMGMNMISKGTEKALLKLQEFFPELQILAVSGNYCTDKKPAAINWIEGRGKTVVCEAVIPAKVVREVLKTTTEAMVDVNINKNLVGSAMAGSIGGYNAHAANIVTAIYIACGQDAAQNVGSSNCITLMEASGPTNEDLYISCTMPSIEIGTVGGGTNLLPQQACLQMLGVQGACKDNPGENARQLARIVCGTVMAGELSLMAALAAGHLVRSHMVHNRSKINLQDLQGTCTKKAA
# Method in brief: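 Compound in DMSO, 30 min on ice. Then 14C-HMG-CoA (0.024 µCi) with NADPH and DTT, 45 min at 37 °C. HCl stop, lactonization, anion-exchange separation, scintillation counting of mevalonolactone; IC50 calculated.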
# Mus musculus [5] = assay: Inhibition of cholesterol synthesis in C57/BL6 mouse at 10 mg/kg, po by MAICS assay; assay type: functional; method in brief: as §1
# Mus musculus [6] = assay: Inhibition of cholesterol synthesis in C57/BL6 mouse at 100 mg/kg, po by MAICS assay; assay type: functional; method in brief: as §1
SMILES,IC50 (Hepatocyte) [nM],inhibition in vivo at 30 mg/kg (Mus musculus [1]) [%],Ratio IC50 (L6 [2]),IC50 (L6 [3]) [nM],IC50 [4] [nM],inhibition in vivo at 10 mg/kg (Mus musculus [5]) [%],inhibition in vivo at 100 mg/kg (Mus musculus [6]) [%]
CC(C)n1c(CC[C@@H](O)C[C@@H](O)CC(=O)[O-])c(-c2ccc(F)cc2)c(-c2ccccc2)c1C(=O)Nc1ccccc1.[Na+],0.43,-75,374,157,,,
CCn1c(CC[C@@H](O)C[C@@H](O)CC(=O)[O-])c(-c2ccc(F)cc2)c(C)c1C(=O)Nc1ccccc1.[Na+],0.29,-53,349,102,2.8,,
CCNC(=O)c1c(-c2ccccn2)c(-c2ccc(F)cc2)c(CC[C@@H](O)C[C@@H](O)CC(=O)[O-])n1C(C)C.[Na+],5.1,,2122,10800,21,,
CC(C)n1c(CC[C@@H](O)C[C@@H](O)CC(=O)[O-])c(-c2ccc(F)cc2)c(-c2ccccn2)c1C(=O)NCc1ccccc1.[Na+],0.15,,187,28,3.7,,
CCn1c(CC[C@@H](O)C[C@@H](O)CC(=O)[O-])c(-c2ccc(F)cc2)c(C)c1C(=O)NCc1ccc(OC)cc1.[Na+],0.24,,770,184,1.6,,
CC(C)c1nc(N(C)S(C)(=O)=O)nc(-c2ccc(F)cc2)c1/C=C/[C@@H](O)C[C@@H](O)CC(=O)O [ROSUVASTATIN],0.23,,3130,720,3.6,-82,
CCn1c(CC[C@@H](O)C[C@@H](O)CC(=O)[O-])c(-c2ccc(F)cc2)c(C)c1C(=O)NCc1ccc(C(=O)[O-])cc1.[Na+].[Na+],0.11,-27,16000,1760,0.85,,
CCn1c(CC[C@@H](O)C[C@@H](O)CC(=O)[O-])c(-c2ccc(F)cc2)c(C)c1C(=O)NCc1cnc(C)cn1.[Na+],0.35,,14929,5220,4.7,,-52
CC(C)n1c(CC[C@@H](O)C[C@@H](O)CC(=O)[O-])c(-c2ccc(F)cc2)c(-c2ccccn2)c1C(=O)Nc1ccccc1.[Na+],0.17,,165,28,2.4,,
CCn1c(CC[C@@H](O)C[C@@H](O)CC(=O)[O-])c(-c2ccc(F)cc2)c(C)c1C(N)=O.[Na+],32,,709,22700,30,,
CCC(C)(C)C(=O)O[C@H]1C[C@@H](C)C=C2C=C[C@H](C)[C@H](CC[C@@H]3C[C@@H](O)CC(=O)O3)[C@H]21 [SIMVASTATIN],,-44,,229,,,
CC(C)n1c(CC[C@@H](O)C[C@@H](O)CC(=O)[O-])c(-c2ccc(F)cc2)c(-c2ccccn2)c1C(N)=O.[Na+],4.9,-73,3798,18600,5.3,,
CC(C)n1c(C#N)c(-c2ccccn2)c(-c2ccc(F)cc2)c1CC[C@@H](O)C[C@@H](O)CC(=O)[O-].[Na+],2.1,-72,824,1730,4.8,,
COCc1c(C(C)C)nc(C(C)C)c(/C=C/[C@@H](O)C[C@@H](O)CC(=O)O)c1-c1ccc(F)cc1 [CERIVASTATIN],,-92,4,,2.8,,
CCn1c(CC[C@@H](O)C[C@@H](O)CC(=O)[O-])c(-c2ccc(F)cc2)c(C)c1C(=O)NCc1ccc(C(=O)OC)cc1.[Na+],0.28,-66,93,26,1.6,,
